Where a SMILES comes first, the peptide text is derived from it. [ ]: non-standard residue; d: D form. The star is where a group is joined. X1 = COc1ccc(C[C@@H](CN[C@@H](CCCNC(=N)N)C(=O)O)N*)cc1; Hyp = O=C(O)[C@@H]1C[C@@H](O)CN1; 2Thi = N[C@@H](Cc1cccs1)C(=O)O Some results are limits rather than exact numbers.

Assay [1] deals with T1, B2 bradykinin receptor (Homo sapiens, UniProt P30411).
T1 sequence (P30411 whole entry): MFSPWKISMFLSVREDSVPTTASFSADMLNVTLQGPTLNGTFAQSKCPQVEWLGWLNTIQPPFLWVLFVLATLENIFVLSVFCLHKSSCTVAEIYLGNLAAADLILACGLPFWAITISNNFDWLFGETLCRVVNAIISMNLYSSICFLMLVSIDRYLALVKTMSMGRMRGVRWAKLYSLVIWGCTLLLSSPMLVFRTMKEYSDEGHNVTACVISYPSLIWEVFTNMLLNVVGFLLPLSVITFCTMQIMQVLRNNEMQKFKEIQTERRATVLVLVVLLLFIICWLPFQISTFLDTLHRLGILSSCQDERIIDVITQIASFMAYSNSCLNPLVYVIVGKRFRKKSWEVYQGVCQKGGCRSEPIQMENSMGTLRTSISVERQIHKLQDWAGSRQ
Briefly: Binding affinity against human cloned Bradykinin receptor B2 expressed in CHO cells using [3H]-bradykinin as radioligand. The format is cell-based. The method, boiled down: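 Membranes of stably transfected CHO cells (human or rat B2 receptor), prepared in 20 mM TES pH 6.8 with 1 mM 1,10-phenanthroline, 140 µg/mL bacitracin and 0.1% BSA, spun at 40 000g. Filtration on PEI-soaked GF/B filters.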

The target of a further assay is T2, B1 bradykinin receptor (Homo sapiens, UniProt P46663).
T2 sequence (P46663 whole entry): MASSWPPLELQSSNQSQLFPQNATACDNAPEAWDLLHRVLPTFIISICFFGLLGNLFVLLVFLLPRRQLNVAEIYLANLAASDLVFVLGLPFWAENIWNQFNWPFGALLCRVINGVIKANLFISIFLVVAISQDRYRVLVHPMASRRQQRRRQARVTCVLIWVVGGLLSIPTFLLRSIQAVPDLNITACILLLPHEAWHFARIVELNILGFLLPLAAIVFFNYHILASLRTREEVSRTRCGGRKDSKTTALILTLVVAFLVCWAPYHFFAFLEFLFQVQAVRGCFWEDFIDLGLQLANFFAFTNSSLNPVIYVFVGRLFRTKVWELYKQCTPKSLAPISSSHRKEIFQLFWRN
The assay can be described thus: Binding affinity against human cloned Bradykinin receptor B1 expressed in HEK 293 cells using [3H]des-Arg10-[Leu9]-kallidin as radioligand.

The species entered for assay [2] is Rattus norvegicus. The assay can be described thus: Agonistic activity on rat uterus(RUT) in absence of inhibitors. The format is functional. A digest of the protocol:
(§1)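 Uterus from female Sprague–Dawley rats (250-300 g) pretreated with diethylstilbestrol 0.1 mg/kg s.c. 18 h before CO2 kill. Tissue placed in Jalon solution (mM: NaCl 154, KCl 5.6, NaHCO3 1.7, MgCl2 1.4, glucose 5.5, CaCl2 0.3). One cumulative concentration-response curve per segment, run with or without protease inhibitors. Maximum per segment taken with angiotensin II (3 μM). Means ± SEM, n = 5; pD2.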

The species named for assay [3] is Homo sapiens. Briefly: (§2) Agonistic activity on human umbilical vein(HUV) in presence of inhibitors. Type of assay: functional. The method, boiled down:
(§3)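 Human umbilical vein segments; cumulative concentration-response to agonist measured as contraction, run with or without protease inhibitors. Maximal contraction of each segment obtained after washout with U46619 (1 μM).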

Assay [4] is filed under the species Homo sapiens. The assay can be described thus: Agonistic activity on human umbilical vein(HUV) in absence of inhibitors. The format is functional. The method, boiled down: as §3
For assay [5], the species on record is Rattus norvegicus. Briefly: (§4) Agonistic activity on rat uterus(RUT) in presence of inhibitors. The format is functional. A digest of the protocol: as §1
The target of assay [6] is T3, B2 bradykinin receptor (Rattus norvegicus, UniProt P25023).
T3 sequence (P25023 whole entry): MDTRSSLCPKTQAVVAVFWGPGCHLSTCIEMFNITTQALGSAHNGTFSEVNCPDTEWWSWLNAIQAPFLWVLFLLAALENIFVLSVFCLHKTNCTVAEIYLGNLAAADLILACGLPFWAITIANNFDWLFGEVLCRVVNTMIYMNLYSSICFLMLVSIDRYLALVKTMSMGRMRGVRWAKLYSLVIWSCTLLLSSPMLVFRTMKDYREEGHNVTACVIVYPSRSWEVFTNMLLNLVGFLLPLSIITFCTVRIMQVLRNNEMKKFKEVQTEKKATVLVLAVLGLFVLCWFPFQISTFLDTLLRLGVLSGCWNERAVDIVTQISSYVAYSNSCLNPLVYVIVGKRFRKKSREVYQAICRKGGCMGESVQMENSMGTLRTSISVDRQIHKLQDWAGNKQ
The assay can be described thus: Binding affinity against rat bradykinin B2 receptors expressed in CHO cells using [3H]bradykinin as radioligand. The format is cell-based. A digest of the protocol:
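Membranes of stably transfected CHO cells (human or rat B2 receptor), prepared in 20 mM TES pH 6.8 with 1 mM 1,10-phenanthroline, 140 µg/mL bacitracin and 0.1% BSA, spun at 40 000g. […] Filtration on PEI-soaked GF/B filters. Ki, means ± SEM (n = 3 or 4).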

The target in assay [7] is T3, B2 bradykinin receptor. The assay can be described thus: Binding affinity against rat Bradykinin receptor B2 expressed in CHO cells using [3H]-bradykinin as radioligand. The format is cell-based. A digest of the protocol:
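Competition binding on membranes from stably transfected CHO cells. Cells were scraped into 20 mM TES pH 6.8 with 1 mM 1,10-phenanthroline, 140 µg/mL bacitracine and 0.1% BSA, and membranes were pelleted at 40 000g for 15 min. […] Bound label was collected by filtration on PEI-presoaked GF/B filters and counted by scintillation. n = 3 or 4.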

Assay [8] is filed under the species Homo sapiens. The description is as §2. Type of assay: functional, organism-based. To be noted: read-out: pA2 (converted). A digest of the protocol: as §3
The species named for assay [9] is Rattus norvegicus. Described as §4. The format is functional, organism-based. To be noted: read-out: pA2 (converted). The method, boiled down: as §1

As a reminder, the Ki is a dissociation constant, usually derived from enzyme kinetics or from competition with a known ligand. The low end stands for higher affinity, the high end for lower affinity. `N=C(N)NCCC[C@@H](N)C(=O)N[C@@H](CCCNC(=N)N)C(=O)N1CCC[C@H]1C(=O)N1CC(O)C[C@H]1C(=O)NCC(=O)N[C@@H](Cc1cccs1)C(=O)N[C@@H](CO)C(=O)N[C@H]1CSc2ccccc2N(CC(=O)N[C@@H](CCCNC(=N)N)C(=O)O)C1=O` (stereo partly specified): the Ki at B2 bradykinin receptor [1] is 162 nM; on B1 bradykinin receptor, > 10000 nM.

Regarding `NC(N)=NCCC[C@@H](N)C(=O)N[C@@H](CCCN=C(N)N)C(=O)N1CCC[C@H]1C(=O)N1CC(O)C[C@H]1C(=O)NCC(=O)N[C@@H](Cc1cccs1)C(=O)N[C@@H](CO)C(=O)N[C@@H]1CSc2ccccc2N(CC(=O)N[C@@H](CCCN=C(N)N)C(=O)O)C1=O` (stereo partly specified), the pD2 in the assay listed under Rattus norvegicus [2] is recorded as 7.2; in the assay filed under Homo sapiens [3] it was 6.8; in the assay filed under Homo sapiens [4], 6.7; in the assay listed under Rattus norvegicus [5], 7.5. For the same compound, the Ki on B2 bradykinin receptor [1] is 0.7 nM; at B1 bradykinin receptor, > 10000 nM; at B2 bradykinin receptor [6] it was 6 nM.

On to “H-RPPGFSPFR-OH [BRADYKININ] [listing 1 of 2 here]”, for which the pD2 came to 7.33 in the assay listed under Rattus norvegicus [2], 7.9 in the assay filed under Homo sapiens [3], 7.4 in the assay listed under Homo sapiens [4] and 8.3 in the assay filed under Rattus norvegicus [5].

On B2 bradykinin receptor [7], “H-RPPGFSPFR-OH [BRADYKININ] [listing 2 of 2 here]” registered a Ki of 0.46 nM.

For `NC(N)=NCCC[C@@H](N)C(=O)N[C@@H](CCCN=C(N)N)C(=O)N1CCC[C@H]1C(=O)N1C[C@H](O)C[C@H]1C(=O)NCC(=O)N[C@@H](Cc1cccs1)C(=O)N[C@@H](CO)C(=O)N1Cc2ccccc2C[C@@H]1C(=O)N1[C@H](C(=O)N[C@@H](CCCN=C(N)N)C(=O)O)C[C@@H]2CCCC[C@@H]21` [ICATIBANT], the Kb is 6.61 nM in the assay filed under Homo sapiens [8] and 1.15 nM in the assay filed under Rattus norvegicus [9]. For the same compound, the Ki at B2 bradykinin receptor [6] was 0.077 nM.

For `COc1ccc(C[C@@H](CN[C@@H](CCCNC(=N)N)C(=O)O)NC(=O)[C@@H]2CCCN2C(=O)[C@H](CO)NC(=O)[C@H](Cc2cccs2)NC(=O)CNC(=O)[C@@H]2C[C@@H](O)CN2C(=O)[C@@H]2CCCN2C(=O)[C@@H](N)CCCNC(=N)N)cc1` [LABRADIMIL] (H-RP[Hyp]G[2Thi]SP-X1), the pD2 in the assay filed under Homo sapiens [3] turned out to be 7.1; in the assay filed under Homo sapiens [4], 6.9. On B2 bradykinin receptor [1], this compound came in with a Ki of 19 nM.

`N=C(N)NCCC[C@H](NC(=O)CN1C(=O)[C@H](NC(=O)[C@H](CO)NC(=O)[C@H](Cc2ccccc2)NC(=O)CNC(=O)[C@@H]2CCCN2C(=O)[C@@H]2CCCN2C(=O)[C@@H](N)CCCNC(=N)N)CSc2ccccc21)C(=O)O`: the Ki at B1 bradykinin receptor was > 10000 nM.

Values taken from ChEMBL document CHEMBL1132435 (J Med Chem, 1999).
